Test results: PubChem BioAssay AID719 (SRMLSC, 2007)
In all, about 85,000 compounds went through this assay and about 940 (1.1%) were called active. Only a selection was taken, and actives are over-represented in it overall. Unmarked numbers belong to inactive results.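 How the source made its calls: active means viability at or below 50% in the single dose screen; inactive means viability above 50%.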

experiment: antiproliferative effect on LL 47 fibroblasts – human, LL 47 cells, CellTiter-Glo luminescence, primary screen (AID 719); details: LL 47 human lung fibroblast viability, ATP luminescence; at 10 µM; active compounds read low;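 further: compound exposure lasted 72 h before the ATP readout; 100% = median luminescence of untreated cell-only wells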
How it was run: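 Benchmarks: Cell-only wells, no compound | Test system: LL 47 human lung fibroblasts, passage 12 or lower | Input: 1,150 cells/well | Measured by: CellTiter-Glo luminescence measuring cellular ATP | Medium: IMEM, 15% FBS supplement | Schedule: Overnight attachment after seeding, then 72 h compound exposure at 37 °C | Doses: Compound addition at 0.1% DMSO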

Compound | viability
Cc1cc(C)n(-c2nnc(C)n2NC(=O)c2cccc(Cl)c2)n1 | 94.7%
CCN1CCc2c(C#N)c(NCc3ccccc3)nc(NCCO)c2C1 | 86.2%
O=c1c2ccccc2nc(N/N=C/c2ccccc2)n1O | 99.1%
COc1ccccc1-c1nc(C#N)c(N2CCC(C(N)=O)CC2)o1 | 89.3%
CN(C)S(=O)(=O)c1ccc(N2CCCC2)c(C(=O)NCc2ccccc2)c1 | 98.3%
CCNC(=O)NC(=O)C(C)OC(=O)c1cc(S(=O)(=O)N2CCCCCC2)ccc1OC (stereo unspecified) | 94.5%
N/C(=N\OC(=O)Nc1ccc(Cl)c(Cl)c1)c1ncc(C(F)(F)F)cc1Cl | 97.2%
CC1=CC(C)(C)Nc2ccc(OC(=O)C(Cc3ccccc3)N3C(=O)C4CCCCC4C3=O)cc21 (stereo unspecified) | 94.3%
Cc1ccc(S(=O)(=O)NCCN2CCOCC2)cc1C | 108%
O=C(c1cccc(C(=O)N2CCN(c3ccc(F)cc3)CC2)c1)N1CCN(c2ccc(F)cc2)CC1 | 97.2%
COc1ccc(CN(CC(=O)NC2CCCC2)C(=O)CCC(=O)Nc2cc(C)on2)cc1 | 101%
CC1CCN(C(=O)c2cc3nc(C4CC4)cc(C(F)(F)F)n3n2)CC1 | 96.3%
O=C(CN1CCCCCC1)N1c2ccccc2Sc2ccc(C(F)(F)F)cc21 | 96%
CC1=C(C(=O)Nc2ccccc2)C(c2ccco2)C(C#N)=C(SCC(N)=O)N1 (stereo unspecified) | 88.2%
Cc1ccc(C)c(NC2=NCC(=O)N2c2ccc3c(c2)OCCO3)c1 | 120%
COc1ccc(Br)cc1CN1CCN(C(=O)c2cccc(OC)c2OC)CC1 | 94.1%
O=C(NCCCn1ccnc1)Nc1ccc(Cl)cc1Cl | 102%
Cc1nn(Cc2ccccc2)c2c1C(c1ccccc1)C(C#N)=C(N)O2 (stereo unspecified) | 98.6%
Cc1ccc(C)c(N2C(=O)CS/C2=N\NC(=O)c2ccccc2Cl)c1 | 101%
Cc1cc(O)cc(O)c1C(=O)Cc1cnn(-c2ccccc2)c1 | 98.6%
COc1ccc(C2CC(c3cccs3)=Nc3ccccc3S2)cc1OC (stereo unspecified) | 93.6%
Cc1ccccc1CSCCNC(=O)c1ccc(Cl)c(S(=O)(=O)N2CCOCC2)c1 | 97.8%
COc1ccc(-c2nc3ccccc3n2CCC(C)C)cc1OC | 99.3%
CC(C)CC(N=C1NC(C)(C)Cc2ccccc21)C(=O)O (stereo unspecified) | 111%

Compound | viability
CN(C)c1ccnc2sc3c(=O)n(-c4ccc(Cl)cc4)cnc3c12 | 102%
Cc1cccc(NC(=O)Nc2cccc(Oc3c(F)c(F)c(F)c(F)c3F)c2)c1 | 49.6% (active)
CCOc1cc(NC(=O)c2ccco2)c(OCC)cc1NC(=O)COc1ccccc1 | 99.7%
CC1=C/C(=N\OS(=O)(=O)c2ccccc2)C=CC1=O | 1.44% (active)
COCCCn1c(SCC(=O)Nc2ccccc2)nnc1-c1ccncc1 | 108%
O=C(CSc1nnc(-c2ccccn2)n1-c1ccccc1)Nc1ccc2c(c1)OCO2 | 89.6%
COc1ccc(C(=O)Nc2ccc3c(c2)OCO3)cc1OC | 100%
O=C(CSc1nc2cccnc2n1Cc1ccccc1)N1CCc2ccccc21 | 104%
CCOC(=O)c1ccc2c(c1)nc(C)n2CC | 103%
COc1ccc(-c2cc(C(F)(F)F)nc(S(C)(=O)=O)n2)cc1OC | 2.93% (active)
COc1ccccc1-n1nnnc1S(=O)(=O)Cc1ccc(Cl)cc1 | 25% (active)
Nc1nonc1-c1nc2ccccc2n1Cc1ccc(F)cc1 | 52.3%
COc1ccc(Nc2ncc(C(=O)N3CCN(c4ccccc4OC)CC3)c3ccccc23)cc1 | 100%
C=CCn1c(SCC(=O)/C(C#N)=C(\C)N)nc2sc(C)c(C)c2c1=O | 34.3% (active)
COc1cccc(-c2nnc(NC(=O)c3ccc(S(=O)(=O)N(CC(C)C)CC(C)C)cc3)o2)c1 | 8.59% (active)
CCCc1nc(NCc2ccc3c(c2)OCO3)c2nnn(Cc3ccccc3Cl)c2n1 | 23.2% (active)
N#CC1=C(N)N(c2ccccc2)C2=C(C(=O)CCC2)C1c1ccccc1 (stereo unspecified) | 93.1%
O=C(Nc1cccc(NC(=O)c2ccco2)c1)c1cnccn1 | 103%
COc1ccc(-c2nnco2)cc1OC | 103%
COc1ccc(CNCCCO)cc1OC | 95.2%
O=C(Nc1cccc(F)c1)c1ccc(S(=O)(=O)N2CCCC2)cc1 | 109%
CCCc1[nH]nc2c1C(c1ccc(OC)c(Cn3nc(C)c(Br)c3C)c1)C(C#N)=C(N)O2 (stereo unspecified) | 95.9%
CCC(C(=O)NCc1ccc(OC)cc1)n1nc(C)n2c(cc3occc32)c1=O (stereo unspecified) | 95.5%
O=C(/C=C/c1ccc(Cl)cc1Cl)c1cccnc1 | 79%

Compound | viability
CCCCN(CCCC)C(=O)CCS(=O)(=O)c1ccc2c(c1)n(C)c(=O)c(=O)n2C | 96.8%
O=C(CC(O)(C(F)(F)F)C(F)(F)F)Nc1ccc(Cl)c(Cl)c1 | 22.4% (active)
CC[C@]1(O)CC2CN(CCc3c([nH]c4ccccc34)[C@@](C(=O)OC)(c3cc4c(cc3OC)N(C=O)[C@H]3[C@@](O)(C(=O)OC)[C@H](OC(C)=O)[C@]5(CC)C=CCN6CC[C@]43[C@@H]65)C2)C1 (stereo partly specified) | 44.6% (active)
Cc1nc(Nc2ccc3c(c2)OCCO3)c2nnn(Cc3ccccc3Cl)c2n1 | 98.4%
CCCCOc1ccc(N(CC(=O)NCC2CCCO2)C(=O)CCC(=O)Nc2cc(C)ccn2)cc1 (stereo unspecified) | 91.1%
COc1cccc(NC(=O)CN(C)S(=O)(=O)c2ccc(C)cc2)c1 | 93.1%
CCN(CC)C(=O)CSc1nnc(-c2cccc(OC)c2)o1 | 101%
Nc1c(C(=O)NCc2ccccc2)nnn1Cc1cccc(Cl)c1 | 44.6% (active)
Cc1cc(C)cc(N(CC(=O)N2CC=C(c3ccccc3)CC2)S(=O)(=O)c2c(C)noc2C)c1 | 95.6%
COc1ccc(-c2cc(C(F)(F)F)nc(NCc3cccnc3)n2)cc1 | 87.3%
O=C(CCN1C(=O)c2ccccc2C1=O)NCCN1CCOCC1 | 104%
CC/C(O)=N\S(=O)(=O)c1ccc(N=NN(C)C)cc1 | 97.5%
O=C(Cn1cnc2c(nnn2Cc2ccc(F)cc2)c1=O)NCc1ccc2c(c1)OCO2 | 93.2%
O=C(NCCN1CCN(Cc2ccccc2)CC1)c1cc2c(=O)[nH]c3ccccc3c2s1 | 42.8% (active)
c1ccc(-n2nc3ccccc3n2)cc1 | 100%
CCOC(=O)c1nnn(-c2nonc2-n2cccc2)c1CN1CCC(C(=O)OCC)CC1 | 95%
CCCn1c(=O)c2ccccc2n2c(SCC(=O)/C(C#N)=C(\C)N)nnc12 | 93.4%
COc1ccc(Nc2oc(-c3ccccc3Cl)nc2C#N)cc1 | 23.1% (active)
O=C(Cn1c(-c2cscn2)nc2ccccc21)Nc1ccc(Cl)cc1 | 90.7%
CCCc1[nH]nc2c1C(c1ccc(OC(=O)c3ccco3)cc1)C(C#N)=C(N)O2 (stereo unspecified) | 95.1%
CCOC(=O)Nc1sc(C(=O)N(C)C)c(C)c1C(=O)OCC | 89.5%
Cc1sc2nc(SCC(N)=O)n(C)c(=O)c2c1C | 93.8%
COC(=O)C(NC(C)=O)(Nc1nc2c(s1)CCCC2)C(F)(F)F (stereo unspecified) | 103%
O=C(NCc1ccccc1)C1CCCN(S(=O)(=O)c2cccs2)C1 (stereo unspecified) | 94.6%

Compound | viability
CC(OC(=O)CN1C(=O)C2CCCCC2C1=O)C(=O)Nc1ncc(Cl)cc1Cl (stereo unspecified) | 98.2%
CC(C)Cc1nc(N2CCOCC2)c(C#N)c2c1CCC2 | 90.7%
CC(C)CNC(=O)CC(c1ccccc1)c1c(O)ccc2ccccc12 (stereo unspecified) | 94.7%
Cc1cccc(OCCCC(=O)Nc2ccc(S(=O)(=O)N3CCCC3)cc2)c1 | 98.6%
CC(c1ccco1)N(C(=O)Nc1ccccc1)C1CCCCC1 (stereo unspecified) | 97.3%
C/C=C/C(=O)Nc1nnc(C(C)C)s1 | 103%
O=C(NCc1cccnc1)Nc1ccccc1F | 96.7%
Cn1c(=O)n(C)c2cc(C(=O)Nc3ccc4c(c3)OCO4)ccc21 | 48.5% (active)
CC1(C)CC(=O)C=C(N2CCCC2)C1 | 112%
Cc1ccc(-c2cc(C(=O)NCC3CCCO3)c3ccccc3n2)o1 (stereo unspecified) | 98.3%
Cc1nc(SCC(=O)Nc2cc(C)on2)c2c3c(sc2n1)CCCC3 | 94.8%
CCc1ccc(NC(=O)CN2C(=O)CSC2=O)cc1 | 100%
OC(CNCC1CCCO1)Cn1c2ccc(Br)cc2c2cc(Br)ccc21 (stereo unspecified) | 2.96% (active)
CC(C)(C)C1CCc2c(sc3nc(SCC(N)=O)nc(N)c23)C1 (stereo unspecified) | 99%
COc1ccc(CC(=O)Nc2ccc(-c3nnc(-c4ccccc4)o3)cc2)cc1 | 105%
O=C1C=C(c2ccc(Cl)cc2)C(=O)N1Nc1ccccc1 | 49.3% (active)
Fc1ccc(-n2c(Cc3ccccc3)nnc2SCc2nc(-c3ccc(Cl)cc3)no2)cc1 | 111%
CCCNC(=O)CN(Cc1ccccc1F)S(=O)(=O)c1ccc(C)cc1 | 105%
CCOc1cccc(-n2nnnc2-c2ccc(OC)cc2)c1 | 47.7% (active)
C=CCn1c(SCc2c(C)noc2C)nc2sc3c(c2c1=O)CCC(C)C3 (stereo unspecified) | 47.2% (active)
COC(=O)c1cccc(-n2[nH]nnc2=S)c1 | 102%
COC(=O)Nc1nc2ccc(Sc3ccccc3)cc2[nH]1 | 47.2% (active)
CCCn1c(C(Cc2ccccc2)NC(=O)COC)nc2ccccc21 (stereo unspecified) | 93.2%
O=C(c1cc2sccc2n1Cc1ccc(F)cc1)N1CCc2ccccc21 | 95.6%
